Laboratory results: ChEMBL document CHEMBL5705898 (Proc Natl Acad Sci U S A, 2014)

Experiments:
[1] = molecular target: Melatonin receptor type 1A (Homo sapiens) (UniProt P48039); assay: Inhibition of human MT1 at 10 uM relative to control
[2] = Lipophilicity, logD of compound at pH 7.4; assay type: physicochemical; conditions: buffer
[3] = molecular target: Angiotensin-converting enzyme (Homo sapiens) (UniProt P12821); assay: Inhibition of human ACE at 10 uM relative to control
[4] = molecular target: Substance-K receptor (Homo sapiens) (UniProt P21452); assay: Inhibition of human NK2 receptor at 10 uM relative to control
U2OS = assay: Cytotoxicity against human U2OS cells assessed as reduction in cell viability at <50 uM by alamar blue assay; assay type: toxicity, cell-based
[5] = molecular target: Alpha-2A adrenergic receptor (Homo sapiens) (UniProt P08913); assay: Inhibition of human alpha 2A receptor at 10 uM relative to control
Alpha-2A adrenergic receptor (Homo sapiens), sequence (P08913 whole entry): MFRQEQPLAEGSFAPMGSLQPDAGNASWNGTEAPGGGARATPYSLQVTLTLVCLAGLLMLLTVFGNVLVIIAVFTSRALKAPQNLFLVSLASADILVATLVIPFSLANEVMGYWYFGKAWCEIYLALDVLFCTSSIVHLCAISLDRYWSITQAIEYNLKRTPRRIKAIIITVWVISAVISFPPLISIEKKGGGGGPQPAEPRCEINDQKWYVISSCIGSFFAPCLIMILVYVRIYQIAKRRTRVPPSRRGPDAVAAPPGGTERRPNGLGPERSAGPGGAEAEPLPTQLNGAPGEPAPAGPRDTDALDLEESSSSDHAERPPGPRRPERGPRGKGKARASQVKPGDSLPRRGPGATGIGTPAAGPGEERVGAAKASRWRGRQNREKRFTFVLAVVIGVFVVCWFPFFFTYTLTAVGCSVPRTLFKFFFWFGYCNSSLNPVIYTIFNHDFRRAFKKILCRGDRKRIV

Homo sapiens [6] = species: Homo sapiens; assay: Inhibition of Na+ channel site 2 (unknown origin) at 10 uM relative to control
[7] = Inhibition of SETD7 V274E mutant (unknown origin) using biotinylated H3 (1-25) peptide as substrate incubated for 1 hrs in presence of 3H-SAM by radioactivity based assay; design: species or system Homo sapiens
Method in brief: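 Scintillation proximity assay on recombinant E. coli-expressed human SETD7(1–366) mutant forms. Read-out was incorporation of the ³H-methyl group from ³H-SAM into histone H3(1–25) peptide, with 2 µM SAM, 2 µM H3(1–25) and 2 nM enzyme. IC50 is given as the mean ± SD of triplicate runs.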

[8] = molecular target: Muscarinic acetylcholine receptor M2 (Homo sapiens) (UniProt P08172); assay: Inhibition of human M2 receptor at 10 uM relative to control
[9] = molecular target: D(3) dopamine receptor (Homo sapiens) (UniProt P35462); assay: Inhibition of human D3 receptor at 10 uM relative to control
D(3) dopamine receptor (Homo sapiens), sequence (P35462 whole entry): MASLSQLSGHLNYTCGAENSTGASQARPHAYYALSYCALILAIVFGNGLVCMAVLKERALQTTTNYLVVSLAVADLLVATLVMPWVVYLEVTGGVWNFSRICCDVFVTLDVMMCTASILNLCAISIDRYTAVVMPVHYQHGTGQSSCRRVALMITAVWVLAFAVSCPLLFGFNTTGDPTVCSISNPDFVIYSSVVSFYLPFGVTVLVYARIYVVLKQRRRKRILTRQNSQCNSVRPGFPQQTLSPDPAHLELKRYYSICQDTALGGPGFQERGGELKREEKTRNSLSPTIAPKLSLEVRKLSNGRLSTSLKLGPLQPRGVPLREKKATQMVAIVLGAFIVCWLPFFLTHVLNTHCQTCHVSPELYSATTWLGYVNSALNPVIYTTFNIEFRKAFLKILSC

[10] = molecular target: Delta-type opioid receptor (Homo sapiens) (UniProt P41143); assay: Inhibition of human delta 2 opioid receptor at 10 uM relative to control
Delta-type opioid receptor (Homo sapiens), sequence (P41143 whole entry): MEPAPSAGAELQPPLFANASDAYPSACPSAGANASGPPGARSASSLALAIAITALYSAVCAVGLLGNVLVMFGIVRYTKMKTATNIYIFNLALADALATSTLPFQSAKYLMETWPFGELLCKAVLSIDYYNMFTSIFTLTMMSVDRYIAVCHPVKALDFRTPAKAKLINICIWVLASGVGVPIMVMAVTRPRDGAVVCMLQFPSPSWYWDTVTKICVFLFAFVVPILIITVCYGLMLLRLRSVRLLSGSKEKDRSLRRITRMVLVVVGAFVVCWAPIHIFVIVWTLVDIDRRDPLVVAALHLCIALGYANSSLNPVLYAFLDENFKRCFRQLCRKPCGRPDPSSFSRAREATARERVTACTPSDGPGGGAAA

Homo sapiens [11] = species: Homo sapiens; assay: Inhibition of GABA-gated Cl- channel (unknown origin) at 10 uM relative to control
[12] = Stability of compound in cell media by MS-LC analysis; assay type: physicochemical
[13] = molecular target: Somatostatin receptor type 4 (Homo sapiens) (UniProt P31391); assay: Inhibition of human sst4 at 10 uM relative to control
Somatostatin receptor type 4 (Homo sapiens), sequence (P31391 whole entry): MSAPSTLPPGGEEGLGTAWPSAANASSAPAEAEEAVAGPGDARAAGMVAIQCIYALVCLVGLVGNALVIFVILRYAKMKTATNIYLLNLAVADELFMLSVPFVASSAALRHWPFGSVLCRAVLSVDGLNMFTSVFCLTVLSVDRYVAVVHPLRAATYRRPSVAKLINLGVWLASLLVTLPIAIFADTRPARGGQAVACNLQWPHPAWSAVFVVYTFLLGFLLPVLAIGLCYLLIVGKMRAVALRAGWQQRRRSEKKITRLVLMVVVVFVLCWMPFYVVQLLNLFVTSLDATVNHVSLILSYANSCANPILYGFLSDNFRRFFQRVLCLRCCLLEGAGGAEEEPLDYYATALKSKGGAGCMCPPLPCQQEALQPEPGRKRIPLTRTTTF

[14] = molecular target: Bombesin receptor subtype-3 (Homo sapiens) (UniProt P32247); assay: Inhibition of human BB3 receptor at 10 uM relative to control
[15] = molecular target: Histone-lysine N-methyltransferase SETD7 (Homo sapiens) (UniProt Q8WTS6); conditions: HEK293, dose 10.0 µM
Histone-lysine N-methyltransferase SETD7 (Homo sapiens), sequence (Q8WTS6 whole entry): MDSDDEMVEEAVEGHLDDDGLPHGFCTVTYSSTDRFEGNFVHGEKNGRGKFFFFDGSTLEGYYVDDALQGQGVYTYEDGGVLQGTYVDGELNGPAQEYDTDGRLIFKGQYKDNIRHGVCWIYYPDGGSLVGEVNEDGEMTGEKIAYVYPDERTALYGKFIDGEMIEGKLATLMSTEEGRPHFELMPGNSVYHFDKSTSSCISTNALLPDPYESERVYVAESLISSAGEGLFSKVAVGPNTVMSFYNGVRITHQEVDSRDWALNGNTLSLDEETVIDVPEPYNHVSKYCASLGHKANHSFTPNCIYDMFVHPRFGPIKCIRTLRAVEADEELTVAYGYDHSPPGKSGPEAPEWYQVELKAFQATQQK

Homo sapiens [16] = species: Homo sapiens; assay: Inhibition of kainate receptor (unknown origin) at 10 uM relative to control
[17] = molecular target: 5-hydroxytryptamine receptor 2A (Homo sapiens) (UniProt P28223); assay: Inhibition of human 5-HT2A receptor at 10 uM relative to control
[18] = molecular target: Angiotensin-converting enzyme 2 (Homo sapiens) (UniProt Q9BYF1); assay: Inhibition of human ACE-2 at 10 uM relative to control
Motilin receptor = Motilin receptor (Homo sapiens, UniProt O43193); assay: Inhibition of human motilin receptor
[19] = molecular target: Type-1 angiotensin II receptor (Homo sapiens) (UniProt P30556); assay: Inhibition of human AT1 receptor at 10 uM relative to control
Type-1 angiotensin II receptor (Homo sapiens), sequence (P30556 whole entry): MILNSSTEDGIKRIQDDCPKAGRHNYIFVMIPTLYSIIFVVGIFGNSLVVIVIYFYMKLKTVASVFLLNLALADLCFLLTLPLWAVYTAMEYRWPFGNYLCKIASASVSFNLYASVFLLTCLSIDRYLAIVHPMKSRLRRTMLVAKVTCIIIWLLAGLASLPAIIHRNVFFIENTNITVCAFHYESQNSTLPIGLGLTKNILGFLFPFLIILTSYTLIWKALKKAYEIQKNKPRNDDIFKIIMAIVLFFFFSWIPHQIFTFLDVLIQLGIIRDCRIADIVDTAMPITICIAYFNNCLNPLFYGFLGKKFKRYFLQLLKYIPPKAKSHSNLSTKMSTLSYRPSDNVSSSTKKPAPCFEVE

[20] = molecular target: Muscarinic acetylcholine receptor M4 (Homo sapiens) (UniProt P08173); assay: Inhibition of human M4 receptor at 10 uM relative to control
[21] = molecular target: Cysteinyl leukotriene receptor 1 (Homo sapiens) (UniProt Q9Y271); assay: Inhibition of human CysLT1 at 10 uM relative to control
[22] = molecular target: Vasoactive intestinal polypeptide receptor 1 (Homo sapiens) (UniProt P32241); assay: Inhibition of human VPAC1 at 10 uM relative to control
Vasoactive intestinal polypeptide receptor 1 (Homo sapiens), sequence (P32241 whole entry): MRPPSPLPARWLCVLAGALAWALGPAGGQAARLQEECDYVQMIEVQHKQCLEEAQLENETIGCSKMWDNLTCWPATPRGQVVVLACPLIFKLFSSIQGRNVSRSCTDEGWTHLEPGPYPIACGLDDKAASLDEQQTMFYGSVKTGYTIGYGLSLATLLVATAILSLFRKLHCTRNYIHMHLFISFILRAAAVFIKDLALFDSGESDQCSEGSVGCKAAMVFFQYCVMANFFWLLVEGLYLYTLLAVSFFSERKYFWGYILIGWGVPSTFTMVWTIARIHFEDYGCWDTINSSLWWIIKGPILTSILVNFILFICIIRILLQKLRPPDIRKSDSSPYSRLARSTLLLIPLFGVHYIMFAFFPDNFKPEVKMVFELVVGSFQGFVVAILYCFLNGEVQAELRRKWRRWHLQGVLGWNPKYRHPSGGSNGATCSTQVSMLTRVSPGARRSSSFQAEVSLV

[23] = molecular target: Alpha-2B adrenergic receptor (Homo sapiens) (UniProt P18089); assay: Inhibition of human alpha 2B receptor at 10 uM relative to control
Alpha-2B adrenergic receptor (Homo sapiens), sequence (P18089 whole entry): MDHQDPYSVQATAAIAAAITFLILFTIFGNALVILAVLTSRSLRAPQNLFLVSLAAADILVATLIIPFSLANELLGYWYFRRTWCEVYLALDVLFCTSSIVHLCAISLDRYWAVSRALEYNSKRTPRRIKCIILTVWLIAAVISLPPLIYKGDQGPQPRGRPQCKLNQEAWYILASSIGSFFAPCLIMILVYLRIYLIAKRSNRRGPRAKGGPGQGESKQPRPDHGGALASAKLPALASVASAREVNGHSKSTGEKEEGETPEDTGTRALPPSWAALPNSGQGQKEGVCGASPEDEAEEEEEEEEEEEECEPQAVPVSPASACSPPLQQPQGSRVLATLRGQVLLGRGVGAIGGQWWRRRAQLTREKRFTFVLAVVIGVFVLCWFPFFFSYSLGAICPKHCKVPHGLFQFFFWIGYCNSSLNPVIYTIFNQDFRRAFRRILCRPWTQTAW

[24] = molecular target: Vascular endothelial growth factor receptor 1 (Homo sapiens) (UniProt P17948); assay: Inhibition of human FLT-1 kinase (VEGFR1) at 10 uM relative to control
Vascular endothelial growth factor receptor 1 (Homo sapiens), sequence (P17948 whole entry): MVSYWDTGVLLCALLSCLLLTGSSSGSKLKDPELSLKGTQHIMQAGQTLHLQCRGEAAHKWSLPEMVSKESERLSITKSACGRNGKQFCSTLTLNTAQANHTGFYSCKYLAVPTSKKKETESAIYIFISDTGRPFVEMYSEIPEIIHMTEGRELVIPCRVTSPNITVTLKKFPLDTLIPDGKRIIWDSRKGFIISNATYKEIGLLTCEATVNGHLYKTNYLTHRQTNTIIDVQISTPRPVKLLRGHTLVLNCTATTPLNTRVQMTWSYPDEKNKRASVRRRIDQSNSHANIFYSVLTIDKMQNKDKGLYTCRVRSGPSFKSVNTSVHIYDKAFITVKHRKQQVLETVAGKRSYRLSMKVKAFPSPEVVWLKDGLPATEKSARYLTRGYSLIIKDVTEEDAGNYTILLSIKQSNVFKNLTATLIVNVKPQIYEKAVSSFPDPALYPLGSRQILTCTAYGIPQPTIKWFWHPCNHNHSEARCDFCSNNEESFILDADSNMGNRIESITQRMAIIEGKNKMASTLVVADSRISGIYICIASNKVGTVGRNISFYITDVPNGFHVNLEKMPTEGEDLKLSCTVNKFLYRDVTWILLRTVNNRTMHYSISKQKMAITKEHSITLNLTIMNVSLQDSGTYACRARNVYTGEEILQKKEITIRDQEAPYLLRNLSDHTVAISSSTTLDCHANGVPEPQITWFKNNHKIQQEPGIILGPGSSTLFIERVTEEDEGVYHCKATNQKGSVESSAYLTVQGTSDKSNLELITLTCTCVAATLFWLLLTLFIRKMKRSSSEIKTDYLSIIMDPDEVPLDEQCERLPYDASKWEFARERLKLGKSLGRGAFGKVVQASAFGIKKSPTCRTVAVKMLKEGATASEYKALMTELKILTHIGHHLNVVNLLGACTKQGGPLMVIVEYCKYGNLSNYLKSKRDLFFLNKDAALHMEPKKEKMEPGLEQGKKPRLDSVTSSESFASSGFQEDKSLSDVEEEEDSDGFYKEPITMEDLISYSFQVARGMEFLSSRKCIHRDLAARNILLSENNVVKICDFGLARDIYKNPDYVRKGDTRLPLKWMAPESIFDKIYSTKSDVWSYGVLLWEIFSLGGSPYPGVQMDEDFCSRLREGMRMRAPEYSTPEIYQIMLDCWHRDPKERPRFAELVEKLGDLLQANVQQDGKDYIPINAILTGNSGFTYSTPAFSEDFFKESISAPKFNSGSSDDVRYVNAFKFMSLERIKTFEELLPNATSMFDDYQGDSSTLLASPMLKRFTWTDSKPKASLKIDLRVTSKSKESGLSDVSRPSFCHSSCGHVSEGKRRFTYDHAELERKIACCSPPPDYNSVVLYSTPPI

Melatonin receptor type 1A (Homo sapiens), sequence (P48039 whole entry): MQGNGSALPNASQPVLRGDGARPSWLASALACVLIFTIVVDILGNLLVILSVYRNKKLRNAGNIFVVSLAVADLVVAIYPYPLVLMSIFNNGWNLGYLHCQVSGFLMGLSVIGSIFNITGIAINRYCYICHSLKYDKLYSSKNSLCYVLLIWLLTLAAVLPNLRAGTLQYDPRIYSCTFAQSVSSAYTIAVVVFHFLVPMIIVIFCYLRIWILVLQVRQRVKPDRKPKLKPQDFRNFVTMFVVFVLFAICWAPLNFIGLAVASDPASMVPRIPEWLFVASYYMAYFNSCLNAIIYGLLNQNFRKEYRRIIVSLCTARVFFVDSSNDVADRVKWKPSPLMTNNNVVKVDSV

O=C([C@@H](Cc1cccc(C(F)(F)F)c1)NS(=O)(=O)c1cc(F)c2c(c1)CCNC2)N1CCCC1
inhibition [1]: 7%
logD [2]: 2.3
inhibition [3]: -4%
inhibition [4]: 28%
Activity (U2OS): Non-Toxic
inhibition [5]: 15%
inhibition (Homo sapiens [6]): 43%
IC50 [7]: 10.8 µM
inhibition [8]: 3%
inhibition [9]: 43%
inhibition [10]: 47%
inhibition (Homo sapiens [11]): 28%
Stability [12]: Stable
inhibition [13]: 27%
inhibition [14]: 61%
deltaT [15]: 4 °C
inhibition (Homo sapiens [16]): -3%
inhibition [17]: 3%
inhibition [18]: 4%
IC50 (Motilin receptor): 7.2 µM
inhibition [19]: 15%
inhibition [20]: 19%
inhibition [21]: -1%
inhibition [22]: -8%
inhibition [23]: 79%
inhibition [24]: 1%
